Results taken from ChEMBL document CHEMBL1124374, “Enkephalinase inhibitors. 1. 2,4-Dibenzylglutaric acid derivatives” (J Med Chem, 1989).
Active and inactive are the calls of the source.

Legend:
Mus musculus [1] = experiment: Hot-plate jump-latency activity in mouse 15 minutes after subcutaneous administration; assay type: functional; conditions: sc, 0.25 h, read-out: MED
How it was run: (§1)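 Male CF1 mice (18–23 g) dosed icv or sc; 15 min later placed singly on a copper hot plate held at 55 °C. Latency to jump recorded, cutoff 240 s. MED = minimum effective dose. ED200 = dose doubling jump latency.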

Mus musculus [2] = experiment: Tail-flick latency observed in CF-1 mice after the administration (30 mg/kg) followed by icv administration of DAEM ([D-Ala2,Met5]enkephalin); assay type: functional
How it was run: (§2)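 Male CF-1 mice (20–22 g) given test agent or vehicle sc, followed immediately by icv DAEM (1 μg) or vehicle. Tail-flick latency measured 30 min later, cutoff 10 s, n = 10.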

Neprilysin [3] = target: T1, Neprilysin (Oryctolagus cuniculus, UniProt P08049); experiment: (§3) Inhibition of enkephalinase activity in membranes prepared from rabbit
T1 sequence (P08049 whole entry): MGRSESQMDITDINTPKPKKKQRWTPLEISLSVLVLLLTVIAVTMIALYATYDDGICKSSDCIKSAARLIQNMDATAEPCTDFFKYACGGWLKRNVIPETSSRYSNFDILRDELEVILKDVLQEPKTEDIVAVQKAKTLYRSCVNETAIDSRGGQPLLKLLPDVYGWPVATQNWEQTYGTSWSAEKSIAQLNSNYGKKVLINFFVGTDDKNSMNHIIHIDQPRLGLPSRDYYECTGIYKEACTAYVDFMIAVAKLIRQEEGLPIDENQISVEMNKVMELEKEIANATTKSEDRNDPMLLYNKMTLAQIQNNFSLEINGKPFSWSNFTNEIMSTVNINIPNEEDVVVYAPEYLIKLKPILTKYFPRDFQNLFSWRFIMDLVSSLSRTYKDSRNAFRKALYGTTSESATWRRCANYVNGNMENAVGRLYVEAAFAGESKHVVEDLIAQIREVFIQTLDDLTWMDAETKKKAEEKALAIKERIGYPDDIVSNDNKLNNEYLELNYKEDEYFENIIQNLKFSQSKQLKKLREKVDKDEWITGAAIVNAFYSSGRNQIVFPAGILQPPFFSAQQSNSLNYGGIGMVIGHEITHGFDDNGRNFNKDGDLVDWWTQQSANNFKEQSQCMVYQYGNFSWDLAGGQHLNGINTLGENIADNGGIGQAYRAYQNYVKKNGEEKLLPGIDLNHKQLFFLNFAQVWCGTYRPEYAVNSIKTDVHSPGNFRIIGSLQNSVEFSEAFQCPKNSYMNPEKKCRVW
How it was run: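 Rabbit protease 24.11 (15 ng protein) incubated 10 min at 37 °C with [Tyr-3H]Leu-enkephalin plus unlabeled Leu-enkephalin (1 μM final) in 50 mM Tris-HCl, pH 6.5. Stopped with TFA. Tyr-Gly-Gly product separated from substrate by C4 reverse-phase HPLC (isocratic, 0.09% TFA/acetonitrile). Fractions counted by scintillation.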

[4] = target: T2, Aminopeptidase N (Sus scrofa) (UniProt P15145); experiment: Inhibition of aminopeptidase; IA is inactive
T2 sequence (whole entry): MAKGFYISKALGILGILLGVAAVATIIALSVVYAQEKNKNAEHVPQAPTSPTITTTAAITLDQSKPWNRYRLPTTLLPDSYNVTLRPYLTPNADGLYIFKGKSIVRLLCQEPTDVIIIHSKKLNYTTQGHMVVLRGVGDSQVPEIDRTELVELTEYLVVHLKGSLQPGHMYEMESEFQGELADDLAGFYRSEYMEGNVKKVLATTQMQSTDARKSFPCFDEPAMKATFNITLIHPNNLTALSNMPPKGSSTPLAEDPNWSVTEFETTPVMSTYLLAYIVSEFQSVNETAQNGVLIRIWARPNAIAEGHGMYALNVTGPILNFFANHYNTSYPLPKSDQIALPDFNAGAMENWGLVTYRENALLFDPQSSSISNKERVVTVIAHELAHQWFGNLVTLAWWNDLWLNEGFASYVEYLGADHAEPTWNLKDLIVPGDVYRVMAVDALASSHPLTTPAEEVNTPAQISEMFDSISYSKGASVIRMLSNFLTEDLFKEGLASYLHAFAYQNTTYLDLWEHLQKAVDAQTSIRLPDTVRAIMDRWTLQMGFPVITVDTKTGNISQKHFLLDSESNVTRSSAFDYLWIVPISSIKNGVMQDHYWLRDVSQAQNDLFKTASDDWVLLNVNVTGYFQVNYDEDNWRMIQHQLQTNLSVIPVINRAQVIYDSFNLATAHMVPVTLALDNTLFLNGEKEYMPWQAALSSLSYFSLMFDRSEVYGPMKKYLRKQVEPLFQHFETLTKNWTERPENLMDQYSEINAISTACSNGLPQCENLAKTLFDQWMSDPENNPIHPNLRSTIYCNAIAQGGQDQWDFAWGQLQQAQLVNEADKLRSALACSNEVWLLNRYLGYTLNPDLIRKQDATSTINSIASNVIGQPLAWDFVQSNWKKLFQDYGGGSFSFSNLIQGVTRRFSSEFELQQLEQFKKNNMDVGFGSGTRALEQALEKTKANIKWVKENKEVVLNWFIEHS
How it was run: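 Kidney cortex membranes (75 μg protein) incubated 15 min at 37 °C in 50 mM Tris, pH 7.4, with 0.8 mM L-leucine p-nitroanilide (final). Reaction stopped with TCA, tubes centrifuged, p-nitroaniline read as OD at 410 nm.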

Mus musculus [5] = experiment: Stretching activity in male CF-1 mice, after the intra peritoneal administration of acetic acid and subcutaneous administration of compound; assay type: functional
How it was run: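 Male CF-1 mice (18–22 g), twelve per dose of agent or vehicle, dosed sc 15 min before ip 3% aqueous acetic acid at 10 mL/kg. Five minutes after irritant, stretching episodes counted over 10 min. ED50 derived from these counts.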

Mus musculus [6] = experiment: Doubling of hotplate jump-latency activity in mouse after subcutaneous administration is determined; assay type: functional; how it was run: as §1
[7] = target: Mu-type opioid receptor (Mus musculus) (UniProt P42866); experiment: Ability to displace tritium-labeled naloxone at opioid receptor, at 10 uM concentration
Neprilysin [8] = target: T3, Neprilysin (Rattus norvegicus, UniProt P07861); experiment: Inhibition of enkephalinase activity in synaptic membranes prepared from rat striatum; assay type: cell membranes
T3 sequence (P07861 whole entry): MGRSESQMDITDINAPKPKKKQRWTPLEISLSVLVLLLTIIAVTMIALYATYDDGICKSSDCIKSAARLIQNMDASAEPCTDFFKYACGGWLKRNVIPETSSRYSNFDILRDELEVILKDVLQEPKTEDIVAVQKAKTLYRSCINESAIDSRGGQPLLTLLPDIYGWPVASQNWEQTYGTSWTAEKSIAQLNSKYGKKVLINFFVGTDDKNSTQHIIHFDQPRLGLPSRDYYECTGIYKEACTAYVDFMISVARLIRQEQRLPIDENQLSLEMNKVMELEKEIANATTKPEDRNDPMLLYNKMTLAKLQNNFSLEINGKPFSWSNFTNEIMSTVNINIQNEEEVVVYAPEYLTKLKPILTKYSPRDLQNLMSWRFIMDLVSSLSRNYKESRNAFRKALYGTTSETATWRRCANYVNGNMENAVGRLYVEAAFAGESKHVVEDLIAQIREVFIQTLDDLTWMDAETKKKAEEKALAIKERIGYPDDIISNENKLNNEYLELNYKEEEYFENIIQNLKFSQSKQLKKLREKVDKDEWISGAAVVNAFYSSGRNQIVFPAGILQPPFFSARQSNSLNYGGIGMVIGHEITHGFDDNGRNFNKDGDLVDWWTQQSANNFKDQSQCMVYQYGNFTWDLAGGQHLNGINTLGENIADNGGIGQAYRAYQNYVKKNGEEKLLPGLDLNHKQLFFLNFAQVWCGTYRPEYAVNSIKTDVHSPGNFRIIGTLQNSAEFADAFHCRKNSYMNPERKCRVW

Mus musculus [9] = experiment: Doubling of hotplate jump-latency activity in mouse after intra cerebro ventricular administration of the compound; assay type: functional; how it was run: as §1
Mus musculus [10] = experiment: Tail-flick latency observed in CF-1 mice after the administration (30 mg/kg) followed by icv administration of DAEM ([D-Ala2,Met5]enkephalin); IA is Inactive; assay type: functional, organism-based; how it was run: as §2
Neprilysin [11] = target: T1, Neprilysin; experiment: as §3; remark: listed apart in the source
Mus musculus [12] = experiment: Antinociceptive effect was determined by mouse hot plate assay after sc administration of the compound; assay type: functional; how it was run: as §1
Opioid receptor = experiment: Ability to displace tritium-labeled naloxone at opiate receptors, at 10 uM concentration

Sequence of Mu-type opioid receptor (Mus musculus) (P42866 whole entry): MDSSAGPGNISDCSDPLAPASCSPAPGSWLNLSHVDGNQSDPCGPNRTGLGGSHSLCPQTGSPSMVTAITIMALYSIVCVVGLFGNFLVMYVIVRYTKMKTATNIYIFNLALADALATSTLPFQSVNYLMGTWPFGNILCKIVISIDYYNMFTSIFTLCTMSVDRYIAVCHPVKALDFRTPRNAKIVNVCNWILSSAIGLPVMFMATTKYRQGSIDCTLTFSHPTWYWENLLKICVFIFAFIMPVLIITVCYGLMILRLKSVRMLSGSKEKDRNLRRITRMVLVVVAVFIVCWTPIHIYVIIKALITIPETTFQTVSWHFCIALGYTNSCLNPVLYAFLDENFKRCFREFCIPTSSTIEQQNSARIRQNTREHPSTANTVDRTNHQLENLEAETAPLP

| Compound | IC50 (Neprilysin [8]) | other results |
| --- | --- | --- |
| CC1(C)O[C@@H]2O[C@@H](COC(=O)CCNC(=O)[C@H](Cc3ccccc3)C[C@@H](Cc3ccccc3)C(=O)[O-])[C@H]3OC(C)(C)O[C@H]3[C@@H]2O1.[Na+] | – | minimal effective dose (Mus musculus [1]): > 30 mg/kg; Reaction time (Mus musculus [2]): 8.1 s |
| COc1cc(CNC(=O)C(CS)Cc2ccccc2)ccc1O (stereo unspecified) | – | IC50 (Neprilysin [3]): 9 nM; inhibition [4]: inactive; ED50 (Mus musculus [5]; sc): 5.5 mg/kg; ED200 (Mus musculus [6]): 6 mg/kg; inhibition [7]: 30% |
| O=C(O)CCNC(=O)C(CCc1ccccc1)CC(CCc1ccccc1)C(=O)O (stereo unspecified) | 1000 nM | – |
| CCOC(=O)C(Cc1ccccc1)CC(Cc1ccccc1)C(=O)NCCC(=O)O (stereo unspecified) | > 1000 nM | ED200 (Mus musculus [9]): 16 µg; minimal effective dose (Mus musculus [1]): > 100 mg/kg; Reaction time (Mus musculus [10]): inactive |
| CC(C)CC(NC(=O)[C@H](Cc1ccccc1)C[C@@H](Cc1ccccc1)C(=O)O)C(=O)O (stereo partly specified) | 40 nM | – |
| O=C(O)CC(=O)NC(Cc1ccccc1)CC(Cc1ccccc1)C(=O)O (stereo unspecified) | – | IC50 (Neprilysin [11]): 62 nM |
| O=C(O)C(CSCc1ccccc1)NC(=O)[C@H](Cc1ccccc1)C[C@@H](Cc1ccccc1)C(=O)O (stereo partly specified) | 4 nM | – |
| O=C(O)CCC(=O)NC(Cc1ccccc1)C[C@@H](Cc1ccccc1)C(=O)O (stereo partly specified) | – | IC50 (Neprilysin [11]): 2 nM |
| O=C([O-])[C@H](Cc1ccccc1)C[C@@H](Cc1ccccc1)C(=O)NCc1ccc(O)c(O)c1.[Na+] | 20 nM | ED200 (Mus musculus [12]): >100 mg/kg |
| O=C(O)CCNC(=O)C(CC1CCCCC1)CC(CC1CCCCC1)C(=O)O (stereo unspecified) | 1000 nM | – |
| O=C(O)CCCNC(=O)C(Cc1ccccc1)CC(Cc1ccccc1)C(=O)O (stereo unspecified) | – | IC50 (Neprilysin [11]): 57 nM |
| O=C(O)c1cccc(NC(=O)[C@@H](Cc2ccccc2)C[C@H](Cc2ccccc2)C(=O)O)c1 | 90 nM | – |
| O=C(O)C(COCc1ccccc1)NC(=O)[C@H](Cc1ccccc1)C[C@@H](Cc1ccccc1)C(=O)O (stereo partly specified) | 6 nM | – |
| O=C(NCc1ccc(O)c(O)c1)C(CS)Cc1ccccc1 (stereo unspecified) | 12 nM | ED50 (Mus musculus [5]): 5 mg/kg; ED200 (Mus musculus [6]): 15 mg/kg; inhibition (Opioid receptor): 15% |
| O=C(O)CCNC(=O)[C@@H](Cc1ccccc1)C[C@H](Cc1ccccc1)C(=O)O | > 1000 nM | – |
| O=C(O)CCC(=O)NC(Cc1ccccc1)CC(Cc1ccccc1)C(=O)O (stereo unspecified) | 9 nM | – |

| Compound | IC50 (Neprilysin [8]) | other results |
| --- | --- | --- |
| O=C(O)CCNC(=O)[C@H](Cc1ccccc1)C[C@@H](Cc1ccccc1)C(=O)OC1OC(=O)c2ccccc21 (stereo partly specified) | – | minimal effective dose (Mus musculus [1]): 30 mg/kg |
| O=C(O)CNC(=O)[C@H](Cc1ccccc1)C[C@@H](Cc1ccccc1)C(=O)O | 4 nM | – |
| O=C(O)CCCC(=O)NC(Cc1ccccc1)CC(Cc1ccccc1)C(=O)O (stereo unspecified) | – | IC50 (Neprilysin [11]): 12 nM |
| N#CCCNC(=O)C(Cc1ccccc1)CC(Cc1ccccc1)C(=O)O (stereo unspecified) | > 1000 nM | – |
| O=C(O)c1cc(NC(=O)[C@H](Cc2ccccc2)C[C@@H](Cc2ccccc2)C(=O)O)ccc1O | 38 nM | – |
| O=C(O)c1ccc(NC(=O)[C@@H](Cc2ccccc2)C[C@H](Cc2ccccc2)C(=O)O)cc1 | 800 nM | – |
| O=C(O)Cc1ccccc1NC(=O)[C@H](Cc1ccccc1)C[C@@H](Cc1ccccc1)C(=O)O | 25 nM | – |
| O=C(O)C(Cc1ccccc1)NC(=O)[C@H](Cc1ccccc1)C[C@@H](Cc1ccccc1)C(=O)O (stereo partly specified) | 29 nM | – |
| O=C(O)C(Cc1ccccc1)CC(Cc1ccccc1)C(=O)NCCCO (stereo unspecified) | 1000 nM | – |
| CC(C)C[C@H](NP(=O)(O)O[C@@H]1O[C@@H](C)[C@H](O)[C@@H](O)[C@H]1O)C(=O)N[C@@H](Cc1c[nH]c2ccccc12)C(=O)O [PHOSPHORAMIDON] | 0.6 nM | IC50 (Neprilysin [11]): 0.4 nM |
| O=C(O)CCNC(=O)C(Cc1ccccc1)CC(Cc1ccccc1)C(=O)O (stereo unspecified) | 18 nM | – |
| O=C(O)c1ccccc1NC(=O)C(Cc1ccccc1)CC(Cc1ccccc1)C(=O)O (stereo unspecified) | 1000 nM | – |
| CC1(C)O[C@H]2[C@H](COC(=O)CCNC(=O)[C@H](Cc3ccccc3)C[C@@H](Cc3ccccc3)C(=O)O)OC(=O)[C@H]2O1 | – | minimal effective dose (Mus musculus [1]): > 30 mg/kg; Reaction time (Mus musculus [2]): 9.8 s |
| O=C(O)C(CCc1ccccc1)NC(=O)[C@H](Cc1ccccc1)C[C@@H](Cc1ccccc1)C(=O)O (stereo partly specified) | 5 nM | – |
| O=C(O)CCCNC(=O)[C@H](Cc1ccccc1)C[C@@H](Cc1ccccc1)C(=O)O | – | IC50 (Neprilysin [3]): 1.4 nM |
| O=C(O)C(Cc1c[nH]c2ccccc12)NC(=O)[C@H](Cc1ccccc1)C[C@@H](Cc1ccccc1)C(=O)O (stereo partly specified) | 74 nM | – |
